Laboratory results: ChEMBL document CHEMBL1138950, “Benzimidazole derivatives bearing substituted biphenyls as hepatitis C virus NS5B RNA-dependent RNA polymerase inhibitors: structure-activity relationship studies and identification of a potent and highly selective inhibitor JTK-109” (J Med Chem, 2006)

Experiments:
[1] = system: Hepatitis C virus; test: Inhibition of HCV subgenomic RNA replication in Huh5-2 cells after 48 hrs by replicon assay; assay type: functional, organism-based, Hepacivirus hominis; details: Huh-5-2, 48 h
Procedure, shortened: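 Huh-5-2 cells (Huh-7-derived, genotype 1b subgenomic replicon with luciferase reporter) seeded at 5 × 10^3 per well in DMEM with 10% FBS, 37 °C, 5% CO2; compounds added next day, 48 h exposure; luciferase activity read. EC50 is the concentration reducing replication by 50%. Triplicate, mean of three experiments.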

[2] = Plasma concentration in rat at 30 mg/kg, po after 2 hrs; assay type: ADME, organism-based; parameters: dose 30 mg/kg, route oral
Procedure, shortened: (§1)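 Rats dosed orally at 30 mg/kg; plasma sampled at 1 and 2 h; n = 2 or 3.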

[3] = molecular target: T1, Cytochrome P450 2C9 (Homo sapiens, UniProt P11712); test: Induction of CYP450 2C9; assay type: ADME
T1 sequence (P11712 whole entry): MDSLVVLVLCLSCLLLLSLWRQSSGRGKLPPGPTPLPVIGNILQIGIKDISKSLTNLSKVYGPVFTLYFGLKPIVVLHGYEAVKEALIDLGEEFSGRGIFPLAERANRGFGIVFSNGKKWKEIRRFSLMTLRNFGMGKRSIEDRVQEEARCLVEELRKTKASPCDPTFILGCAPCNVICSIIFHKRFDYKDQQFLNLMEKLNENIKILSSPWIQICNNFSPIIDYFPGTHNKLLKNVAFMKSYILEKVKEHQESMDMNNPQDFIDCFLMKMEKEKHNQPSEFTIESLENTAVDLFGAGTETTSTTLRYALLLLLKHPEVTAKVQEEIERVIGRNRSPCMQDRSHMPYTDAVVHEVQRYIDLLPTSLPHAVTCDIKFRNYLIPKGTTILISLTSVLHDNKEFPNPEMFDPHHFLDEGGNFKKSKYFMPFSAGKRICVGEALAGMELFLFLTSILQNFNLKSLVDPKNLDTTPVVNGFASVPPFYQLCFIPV

[4] = molecular target: T2, Cytochrome P450 3A4 (Homo sapiens, UniProt P08684); test: Induction of CYP450 3A4; assay type: ADME
T2 sequence (P08684 whole entry): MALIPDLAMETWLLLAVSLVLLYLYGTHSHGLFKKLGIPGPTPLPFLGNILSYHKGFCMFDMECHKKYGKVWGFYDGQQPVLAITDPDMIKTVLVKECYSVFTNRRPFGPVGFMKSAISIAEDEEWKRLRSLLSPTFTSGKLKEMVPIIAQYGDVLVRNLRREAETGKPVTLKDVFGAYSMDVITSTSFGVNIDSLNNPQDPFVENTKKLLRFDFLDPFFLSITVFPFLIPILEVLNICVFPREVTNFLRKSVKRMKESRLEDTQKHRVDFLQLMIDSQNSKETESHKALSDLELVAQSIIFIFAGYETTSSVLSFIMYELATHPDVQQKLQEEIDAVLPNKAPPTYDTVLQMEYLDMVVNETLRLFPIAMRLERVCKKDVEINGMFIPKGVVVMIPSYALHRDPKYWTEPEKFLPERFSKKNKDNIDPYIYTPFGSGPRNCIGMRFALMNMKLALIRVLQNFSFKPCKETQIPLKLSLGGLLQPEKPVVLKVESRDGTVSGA

[5] = system: Huh-5-2; test: Viability of Huh5-2 cells by MTT assay; assay type: functional; details: Homo sapiens
[6] = molecular target: T3, DNA polymerase subunit gamma-1 (Homo sapiens, UniProt P54098); test: Inhibition of DNA polymerase gamma
T3 sequence (P54098 whole entry): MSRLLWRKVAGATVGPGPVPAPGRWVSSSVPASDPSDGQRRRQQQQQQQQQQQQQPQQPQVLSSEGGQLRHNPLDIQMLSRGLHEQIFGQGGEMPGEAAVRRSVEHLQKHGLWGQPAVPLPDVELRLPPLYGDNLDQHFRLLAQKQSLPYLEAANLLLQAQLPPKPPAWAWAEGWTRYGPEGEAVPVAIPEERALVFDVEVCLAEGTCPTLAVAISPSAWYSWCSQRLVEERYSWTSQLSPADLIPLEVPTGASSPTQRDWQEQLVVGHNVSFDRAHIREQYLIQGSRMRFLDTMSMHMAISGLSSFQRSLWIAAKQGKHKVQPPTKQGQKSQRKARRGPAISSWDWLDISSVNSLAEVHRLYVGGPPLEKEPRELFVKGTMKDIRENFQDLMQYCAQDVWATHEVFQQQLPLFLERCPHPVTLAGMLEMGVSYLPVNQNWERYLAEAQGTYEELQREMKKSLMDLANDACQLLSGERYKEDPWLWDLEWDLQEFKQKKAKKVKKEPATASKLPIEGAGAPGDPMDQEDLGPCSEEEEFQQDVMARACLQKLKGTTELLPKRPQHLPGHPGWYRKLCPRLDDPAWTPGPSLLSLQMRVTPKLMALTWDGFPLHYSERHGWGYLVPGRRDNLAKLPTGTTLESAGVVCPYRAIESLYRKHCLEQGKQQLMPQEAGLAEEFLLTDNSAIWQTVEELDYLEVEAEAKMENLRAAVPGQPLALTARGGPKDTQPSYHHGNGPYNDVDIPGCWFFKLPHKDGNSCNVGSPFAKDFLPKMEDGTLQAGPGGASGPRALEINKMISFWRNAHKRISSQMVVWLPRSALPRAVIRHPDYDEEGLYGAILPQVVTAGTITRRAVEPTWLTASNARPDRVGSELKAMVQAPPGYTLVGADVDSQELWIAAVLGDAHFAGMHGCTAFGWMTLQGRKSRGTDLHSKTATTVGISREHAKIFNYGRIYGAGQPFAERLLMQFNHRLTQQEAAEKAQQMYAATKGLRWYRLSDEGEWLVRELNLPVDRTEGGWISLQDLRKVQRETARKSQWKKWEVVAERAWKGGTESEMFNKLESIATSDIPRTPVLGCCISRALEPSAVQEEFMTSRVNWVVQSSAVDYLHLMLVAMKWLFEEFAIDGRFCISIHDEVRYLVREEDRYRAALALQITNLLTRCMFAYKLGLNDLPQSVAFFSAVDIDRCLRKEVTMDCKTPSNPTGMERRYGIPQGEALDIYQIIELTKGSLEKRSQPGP

[7] = Inhibition of mammalian DNA dependent RNA polymerase
[8] = Liver concentration in rat at 10 mg/kg, po after 2 hrs; assay type: ADME, organism-based; parameters: dose 10 mg/kg, route oral; details: read-out: Drug uptake
[9] = molecular target: T4, RNA-directed RNA polymerase (Hepacivirus hominis, UniProt O39930); test: Inhibition of HCV 1b BK six His-tagged C-terminal truncated 544 amino acid NS5B RNA dependent RNA polymerase; parameters: species or system Hepatitis C virus subtype 1b
T4 sequence (O39930 whole entry, the tested form may be a part): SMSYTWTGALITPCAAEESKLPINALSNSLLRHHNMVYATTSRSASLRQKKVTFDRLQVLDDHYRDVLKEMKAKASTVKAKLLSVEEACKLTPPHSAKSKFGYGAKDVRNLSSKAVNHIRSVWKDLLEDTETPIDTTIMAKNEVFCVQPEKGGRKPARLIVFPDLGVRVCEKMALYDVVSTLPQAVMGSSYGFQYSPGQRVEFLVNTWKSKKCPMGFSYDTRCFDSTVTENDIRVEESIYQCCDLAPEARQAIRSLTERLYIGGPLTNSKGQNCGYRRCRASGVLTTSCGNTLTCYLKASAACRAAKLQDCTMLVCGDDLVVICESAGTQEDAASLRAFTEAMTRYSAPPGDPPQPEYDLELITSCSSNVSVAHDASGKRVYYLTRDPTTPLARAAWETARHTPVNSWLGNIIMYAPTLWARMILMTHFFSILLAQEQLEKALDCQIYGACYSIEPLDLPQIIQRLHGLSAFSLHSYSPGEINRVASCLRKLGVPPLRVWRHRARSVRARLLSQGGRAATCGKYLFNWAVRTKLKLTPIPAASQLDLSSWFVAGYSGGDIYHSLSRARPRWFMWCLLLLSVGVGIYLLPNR
Procedure, shortened: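 HCV genotype 1b (BK) NS5B lacking 47 C-terminal residues, His6-tagged, E. coli-expressed; 7 nM enzyme with 5 µg HCV 3′X RNA template-primer, 50 µM each ATP/GTP/CTP, 2 µM UTP plus [3H]-UTP; pH 7.5 Tris, 5 mM MgCl2. Compounds in DMSO (5% final). 60 min at 25 °C; TCA-precipitable radioactivity read. Triplicate, mean of three experiments.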

[10] = molecular target: T4, RNA-directed RNA polymerase; test: Inhibition of HCV 2b NS5B RNA dependent RNA polymerase; parameters: species or system Hepatitis C virus subtype 2b
Procedure, shortened: (§2)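 IC50 from the mean of four independent experiments; standard deviations within 30% of the mean.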

[11] = Therapeutic index, CC50 for viability of Huh5-2 cells/EC50 for inhibition of HCV subgenomic RNA replication; assay type: cell-based, Huh-5-2; details: human, read-out: Ratio CC50/EC50
[12] = Plasma concentration in rat at 30 mg/kg, po after 1 hr; assay type: ADME, organism-based; parameters: dose 30 mg/kg, route oral; procedure, shortened: as §1
[13] = molecular target: T4, RNA-directed RNA polymerase; test: Inhibition of HCV 2a NS5B RNA dependent RNA polymerase; parameters: species or system Hepatitis C virus subtype 2a; procedure, shortened: as §2
[14] = Half life in rat at 10 mg/kg; assay type: ADME, organism-based; parameters: dose 10 mg/kg; details: in vivo
[15] = Oral bioavailability in rat at 10 mg/kg; assay type: ADME, organism-based; details: in vivo
[16] = molecular target: Human immunodeficiency virus type 1 reverse transcriptase (Human immunodeficiency virus 1, UniProt Q72547); test: Inhibition of HIV reverse transcriptase
[17] = molecular target: T1, Cytochrome P450 2C9; test: Inhibition of CYP450 2C9; assay type: ADME
[18] = molecular target: T5, Cytochrome P450 2D6 (Homo sapiens, UniProt P10635); test: Inhibition of CYP450 2D6; assay type: ADME
T5 sequence (P10635 whole entry): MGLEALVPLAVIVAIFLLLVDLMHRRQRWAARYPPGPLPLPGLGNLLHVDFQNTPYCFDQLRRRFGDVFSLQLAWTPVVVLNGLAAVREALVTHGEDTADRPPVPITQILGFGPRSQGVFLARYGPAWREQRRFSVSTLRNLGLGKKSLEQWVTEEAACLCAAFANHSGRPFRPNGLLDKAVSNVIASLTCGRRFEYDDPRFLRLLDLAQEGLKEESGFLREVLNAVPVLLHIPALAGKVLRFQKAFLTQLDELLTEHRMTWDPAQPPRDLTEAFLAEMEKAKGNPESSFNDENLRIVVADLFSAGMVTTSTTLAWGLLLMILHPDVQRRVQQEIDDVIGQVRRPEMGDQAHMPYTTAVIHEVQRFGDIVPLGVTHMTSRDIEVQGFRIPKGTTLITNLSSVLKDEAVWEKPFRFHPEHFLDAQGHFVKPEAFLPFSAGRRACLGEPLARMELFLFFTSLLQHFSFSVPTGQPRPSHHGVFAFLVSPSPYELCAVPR

[19] = molecular target: T5, Cytochrome P450 2D6; test: Induction of CYP450 2D6; assay type: ADME
[20] = molecular target: DNA polymerase beta (Homo sapiens, UniProt P06746); test: Inhibition of DNA polymerase beta
[21] = system: Rattus norvegicus; test: Toxicity in rat up to 300 mg/kg/day after 4 weeks; assay type: organism-based; details: in vivo, 672 h
[22] = molecular target: T4, RNA-directed RNA polymerase; test: Inhibition of HCV 1a NS5B RNA dependent RNA polymerase; parameters: species or system Hepatitis C virus subtype 1a; procedure, shortened: as §2
[23] = molecular target: T4, RNA-directed RNA polymerase; test: Inhibition of HCV 3a NS5B RNA dependent RNA polymerase; procedure, shortened: as §2
[24] = molecular target: T2, Cytochrome P450 3A4; test: Inhibition of CYP450 3A4; assay type: ADME

- EC50 [1]: 0.32 µM
- concentration at 2 h [2]: 4.5 µM
- Activity [3]: Not Active
- Activity [4]: Not Active
- IC50 [6]: > 10 µM
- IC50 [7]: > 10 µM
- concentration at 2 h [8]: 78.5 µM
- IC50 [9]: 0.017 µM
- IC50 [10]: 2 µM
- concentration at 1 h [12]: 4 µM
- IC50 [13]: 6.4 µM
- half-life [14]: 2.1 h
- bioavailability [15]: 36%
- IC50 [16]: > 10 µM
- Inhibition [17]: Not Active
- Inhibition [18]: Not Active
- Activity [19]: Not Active
- IC50 [20]: > 10 µM
- IC50 [22]: 0.062 µM
- IC50 [23]: 0.061 µM
- Inhibition [24]: Not Active
SMILES: O=C(O)c1ccc2c(c1)nc(-c1ccc(OCc3cc(N4CCCC4=O)ccc3-c3ccc(Cl)cc3)cc1F)n2C1CCCCC1
- CC50 [5]: 25 µM
- selectivity ratio [11]: 78
- Activity [21]: Non-toxic
